Measurements published in ChEMBL document CHEMBL1152126 (Bioorg Med Chem, 2008).
pIC50, pKi: −log10 of the molar value. Calls of active or inactive are those of the source. The rule behind the calls is not given here.

Tests used:
[1] = biological target: T1, Interstitial collagenase (Homo sapiens, UniProt P03956); assay: Inhibition of human recombinant pro-MMP1 by spectrofluorimeter
T1 sequence (P03956 whole entry): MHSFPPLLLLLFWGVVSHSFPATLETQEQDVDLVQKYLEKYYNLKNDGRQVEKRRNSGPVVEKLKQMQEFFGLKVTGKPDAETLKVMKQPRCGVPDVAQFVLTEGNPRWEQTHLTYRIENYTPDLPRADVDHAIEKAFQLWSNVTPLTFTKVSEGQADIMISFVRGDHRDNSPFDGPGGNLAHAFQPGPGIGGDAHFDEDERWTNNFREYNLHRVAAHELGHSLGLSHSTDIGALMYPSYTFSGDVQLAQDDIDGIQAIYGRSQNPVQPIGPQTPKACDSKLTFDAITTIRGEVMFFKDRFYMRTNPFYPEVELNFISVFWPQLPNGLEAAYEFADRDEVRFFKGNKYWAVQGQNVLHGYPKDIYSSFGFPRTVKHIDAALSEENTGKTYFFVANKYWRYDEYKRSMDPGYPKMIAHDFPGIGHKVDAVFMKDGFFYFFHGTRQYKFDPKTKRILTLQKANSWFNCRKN

[2] = biological target: 72 kDa type IV collagenase (Homo sapiens, UniProt P08253); assay: Inhibition of human recombinant pro-MMP2 by spectrofluorimeter
Method in brief: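 Pro-MMP-2 activated with […], 37 °C, 2 h. Assay: 1–2 nM enzyme in 50 mM Tris–HCl pH 7.5, 150 mM NaCl, 5 mM CaCl₂, 25 °C; 30 min inhibitor preincubation, then quenched fluorogenic substrate.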

[3] = biological target: Matrix metalloproteinase-14 (Homo sapiens, UniProt P50281); assay: Inhibition of human recombinant MMP14 catalytic domain by spectrofluorimeter
Method in brief: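 Human recombinant MT1-MMP catalytic domain at 1–2 nM in 50 mM Tris–HCl pH 7.5, 150 mM NaCl, 5 mM CaCl₂ at 25 °C. Inhibitors at 5–7 concentrations preincubated with enzyme for 30 min, then quenched fluorogenic peptide substrate added. Percent inhibition measured in triplicate within a 20–80% inhibition range.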

[4] = biological target: Matrix metalloproteinase-9 (Homo sapiens, UniProt P14780); assay: Inhibition of human recombinant pro-MMP9 by spectrofluorimeter
Method in brief: (§1)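 Pro-enzymes (human recombinant) freshly activated with […] at 37 °C for 2 h. Activated MMP at 1–2 nM in 50 mM Tris–HCl pH 7.5, 150 mM NaCl, 5 mM CaCl₂ at 25 °C, preincubated 30 min with inhibitor before quenched fluorogenic substrate. Percent inhibition from triplicates at 5–7 concentrations within the 20–80% range.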

[5] = biological target: Stromelysin-1 (Homo sapiens, UniProt P08254); assay: Inhibition of human recombinant MMP3 catalytic domain by spectrofluorimeter
Method in brief: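 MMP-3 human recombinant catalytic domain (1–2 nM) was assayed in 50 mM Tris–HCl pH 7.5, 5 mM CaCl₂, […] at 25 °C. Enzyme and inhibitor were preincubated for 30 min before quenched fluorogenic substrate was added. Triplicate percent inhibition was taken at 5–7 inhibitor concentrations spanning 20–80% inhibition.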

[6] = organism: Homo sapiens; assay: Selectivity ratio of IC50 for human recombinant pro-MMP2 to IC50 for human recombinant pro-MMP1
[7] = biological target: T2, Matrilysin (Homo sapiens, UniProt P09237); assay: Inhibition of human recombinant pro-MMP7 by spectrofluorimeter; method in brief: as §1
T2 sequence (P09237 whole entry): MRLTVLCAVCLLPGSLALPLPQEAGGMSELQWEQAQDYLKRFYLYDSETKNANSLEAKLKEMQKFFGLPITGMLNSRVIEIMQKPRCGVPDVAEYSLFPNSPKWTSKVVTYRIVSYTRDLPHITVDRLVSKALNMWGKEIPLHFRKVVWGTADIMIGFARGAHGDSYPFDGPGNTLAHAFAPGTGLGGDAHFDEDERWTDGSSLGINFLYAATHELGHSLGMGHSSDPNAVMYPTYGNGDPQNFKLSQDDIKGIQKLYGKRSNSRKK

Matrix metalloproteinase-9, sequence (P14780 whole entry): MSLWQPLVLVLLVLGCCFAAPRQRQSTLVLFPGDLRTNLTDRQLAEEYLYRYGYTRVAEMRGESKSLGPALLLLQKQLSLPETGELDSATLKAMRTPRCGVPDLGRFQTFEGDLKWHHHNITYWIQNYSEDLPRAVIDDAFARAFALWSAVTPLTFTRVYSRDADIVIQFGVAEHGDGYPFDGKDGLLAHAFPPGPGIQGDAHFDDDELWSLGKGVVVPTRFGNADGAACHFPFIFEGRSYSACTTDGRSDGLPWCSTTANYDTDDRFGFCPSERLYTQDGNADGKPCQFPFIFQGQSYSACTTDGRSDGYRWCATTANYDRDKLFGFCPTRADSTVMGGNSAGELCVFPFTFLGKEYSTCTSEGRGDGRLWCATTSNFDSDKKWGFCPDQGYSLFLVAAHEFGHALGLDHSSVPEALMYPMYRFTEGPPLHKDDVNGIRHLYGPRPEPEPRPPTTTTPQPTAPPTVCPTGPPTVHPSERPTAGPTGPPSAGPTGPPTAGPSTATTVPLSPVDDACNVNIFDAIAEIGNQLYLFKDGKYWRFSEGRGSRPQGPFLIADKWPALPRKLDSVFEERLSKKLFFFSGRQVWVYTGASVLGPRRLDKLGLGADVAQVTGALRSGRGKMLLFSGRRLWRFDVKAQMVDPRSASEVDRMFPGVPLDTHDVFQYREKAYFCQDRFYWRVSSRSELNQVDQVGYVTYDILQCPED
Stromelysin-1, sequence (P08254 whole entry, the tested form may be a part): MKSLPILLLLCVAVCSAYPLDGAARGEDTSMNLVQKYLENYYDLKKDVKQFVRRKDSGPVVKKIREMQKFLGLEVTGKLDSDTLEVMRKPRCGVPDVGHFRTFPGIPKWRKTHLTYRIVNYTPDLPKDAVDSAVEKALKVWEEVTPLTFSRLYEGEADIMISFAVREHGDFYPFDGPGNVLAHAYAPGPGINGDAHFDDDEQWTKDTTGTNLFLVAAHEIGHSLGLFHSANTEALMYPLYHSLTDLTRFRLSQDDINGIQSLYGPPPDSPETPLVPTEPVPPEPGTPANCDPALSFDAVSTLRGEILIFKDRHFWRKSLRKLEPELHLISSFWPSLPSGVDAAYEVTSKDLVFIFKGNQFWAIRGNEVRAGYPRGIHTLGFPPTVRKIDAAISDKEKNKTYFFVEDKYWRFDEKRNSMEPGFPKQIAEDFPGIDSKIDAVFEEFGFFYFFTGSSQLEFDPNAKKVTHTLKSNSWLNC
72 kDa type IV collagenase, sequence (P08253 whole entry): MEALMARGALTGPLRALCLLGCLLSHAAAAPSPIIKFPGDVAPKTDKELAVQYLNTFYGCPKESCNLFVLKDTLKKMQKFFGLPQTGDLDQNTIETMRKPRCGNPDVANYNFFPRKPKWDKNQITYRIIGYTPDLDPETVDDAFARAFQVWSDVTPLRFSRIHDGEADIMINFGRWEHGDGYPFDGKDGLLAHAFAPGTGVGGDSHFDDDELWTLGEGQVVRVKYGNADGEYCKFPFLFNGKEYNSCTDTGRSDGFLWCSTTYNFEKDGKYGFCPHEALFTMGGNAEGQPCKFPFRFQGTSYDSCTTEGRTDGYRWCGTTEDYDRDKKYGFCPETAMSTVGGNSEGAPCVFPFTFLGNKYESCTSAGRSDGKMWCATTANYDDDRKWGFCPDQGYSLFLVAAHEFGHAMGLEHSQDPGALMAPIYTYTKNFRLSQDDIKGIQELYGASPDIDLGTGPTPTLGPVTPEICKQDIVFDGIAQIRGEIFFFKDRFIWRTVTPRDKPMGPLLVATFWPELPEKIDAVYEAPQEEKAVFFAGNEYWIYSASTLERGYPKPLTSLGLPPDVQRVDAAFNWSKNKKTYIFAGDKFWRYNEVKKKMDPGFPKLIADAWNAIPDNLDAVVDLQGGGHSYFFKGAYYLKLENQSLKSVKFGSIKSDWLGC

## CNC(=O)[C@H](Cc1c[nH]c2ccccc12)NC(=O)[C@@H](CC(=O)NNS(=O)(=O)c1ccccc1N)CC(C)C
[1]
  pIC50: 7.03
[2]
  pIC50: 7.04
[3]
  pIC50: 6.14

## CNC(=O)[C@H](Cc1c[nH]c2ccccc12)NC(=O)[C@@H](CC(=O)NNS(=O)(=O)c1ccccc1[N+](=O)[O-])CC(C)C
[1]
  pIC50: 6.07
[2]
  pIC50: 6.49
[3]
  pIC50: 5.96

## CNC(=O)[C@H](Cc1c[nH]c2ccccc12)NC(=O)[C@@H](CC(=O)NNc1ccc([N+](=O)[O-])cc1[N+](=O)[O-])CC(C)C
[1]
  pIC50: < 5.00
[2]
  pIC50: 5.00
[3]
  pIC50: < 5.00

## CCCCCCCCCCCCCCCCS(=O)(=O)NNC(=O)C[C@@H](CC(C)C)C(=O)N[C@@H](Cc1c[nH]c2ccccc12)C(=O)NC
[1]
  pIC50: 6.36
[2]
  pIC50: 6.52
[3]
  pIC50: 5.29

## CNC(=O)[C@H](Cc1c[nH]c2ccccc12)NC(=O)[C@@H](CC(=O)NNc1ccc(OC)cc1)CC(C)C
[1]
  pIC50: 6.48
[2]
  pIC50: 5.00
[3]
  pIC50: < 5.00

## CNC(=O)[C@H](Cc1c(-c2ccccc2)[nH]c2ccccc12)NC(=O)/C(=C/CCc1ccccc1)CC(=O)NNS(=O)(=O)c1ccc(-c2ccc(Br)cc2)cc1
[1]
  pIC50: 5.97
[2]
  pIC50: 7.19
[4]
  pIC50: 6.08
[3]
  Activity: inactive
[5]
  pIC50: 6.33

## CNC(=O)[C@H](Cc1c[nH]c2ccccc12)NC(=O)[C@@H](CC(=O)NNS(=O)(=O)c1ccc([N+](=O)[O-])cc1)CC(C)C
[1]
  pIC50: 6.31
[2]
  pIC50: 6.51
[3]
  pIC50: 5.82

## CNC(=O)[C@H](Cc1c[nH]c2ccccc12)NC(=O)[C@@H](CC(=O)NNS(=O)(=O)c1ccc(C)cc1)CC(C)C
[1]
  pIC50: 6.60
[2]
  pIC50: 7.62
[3]
  pIC50: 5.59
[6]
  Ratio IC50: 10

## CCCCCC/C=C(\CC(=O)NNS(=O)(=O)c1ccc(-c2ccc(Br)cc2)cc1)C(=O)N[C@@H](Cc1c(-c2ccccc2)[nH]c2ccccc12)C(=O)NC
[1]
  pIC50: 5.69
[2]
  pIC50: 5.90
[4]
  pIC50: 6.14
[3]
  pIC50: 5.42
[5]
  pIC50: 6.76

## CNC(=O)[C@H](Cc1c[nH]c2ccccc12)NC(=O)[C@@H](CC(=O)NNS(C)(=O)=O)CC(C)C
[1]
  pIC50: 5.25
[2]
  pIC50: 6.13
[3]
  pIC50: 5.43

## CNC(=O)[C@H](Cc1c[nH]c2ccccc12)NC(=O)[C@@H](CC(=O)NNS(=O)(=O)c1c(C(C)C)cc(C(C)C)cc1C(C)C)CC(C)C
[1]
  pIC50: 5.40
[2]
  pIC50: 7.00
[3]
  pIC50: 5.51

## CNC(=O)[C@H](Cc1c[nH]c2ccccc12)NC(=O)[C@@H](CC(=O)NNS(=O)(=O)c1ccc(-c2ccc(Br)cc2)cc1)CC(C)C
[1]
  pIC50: 7.52
[2]
  pIC50: 8.01
  pKi: 8.07
[4]
  pIC50: 8.52
  pKi: 8.44
[7]
  pIC50: 6.32
  pKi: 6.28
[3]
  pIC50: 4.77
  pKi: 5.72
[5]
  pIC50: 5.77
  pKi: 6.38

## CCCCCC/C=C(\CC(=O)NNS(=O)(=O)c1ccc(-c2ccc(Br)cc2)cc1)C(=O)N[C@@H](Cc1c[nH]c2ccccc12)C(=O)NC
[2]
  pIC50: 5.74
[4]
  pIC50: 5.59
[3]
  Activity: inactive
[5]
  pIC50: 5.60

## CNC(=O)[C@H](Cc1c[nH]c2ccccc12)NC(=O)[C@@H](CC(=O)NNc1ccc([N+](=O)[O-])cc1)CC(C)C
[1]
  pIC50: < 5.00
[2]
  pIC50: 5.00
[3]
  pIC50: < 5.00

## CCCCCCCCCCCCS(=O)(=O)NNC(=O)C[C@@H](CC(C)C)C(=O)N[C@@H](Cc1c[nH]c2ccccc12)C(=O)NC
[1]
  pIC50: 6.01
[2]
  pIC50: 5.85
[3]
  pIC50: 5.01

## CNC(=O)[C@H](Cc1c(-c2ccccc2)[nH]c2ccccc12)NC(=O)[C@@H](CC(=O)NNS(=O)(=O)c1ccc(-c2ccc(Br)cc2)cc1)CC(C)C
[1]
  pIC50: 6.46
[2]
  pIC50: 6.61
[4]
  pIC50: 7.74
[3]
  pIC50: 5.91
[5]
  pIC50: 7.28

## CNC(=O)[C@H](Cc1c[nH]c2ccccc12)NC(=O)[C@@H](CC(=O)NO)CC(C)C [ILOMASTAT]
[3]
  pIC50: 8.28
[5]
  pIC50: 7.59

## CNC(=O)[C@H](Cc1c[nH]c2ccccc12)NC(=O)[C@@H](CC(=O)NNS(=O)(=O)c1ccc(Cl)cc1)CC(C)C
[1]
  pIC50: 6.54
[2]
  pIC50: 7.74
[3]
  pIC50: 6.72

## CNC(=O)[C@H](Cc1c[nH]c2ccccc12)NC(=O)[C@@H](CC(=O)NNS(=O)(=O)c1ccc2ccccc2c1)CC(C)C
[1]
  pIC50: 6.82
[2]
  pIC50: 7.43
[4]
  pIC50: 7.96
[7]
  pIC50: 5.21
[3]
  pIC50: 5.00
[5]
  pIC50: 5.85

## CNC(=O)[C@H](Cc1c[nH]c2ccccc12)NC(=O)[C@@H](CC(=O)NNS(=O)(=O)c1ccc(Oc2ccccc2)cc1)CC(C)C
[1]
  pIC50: 6.96
[2]
  pIC50: 7.35
[3]
  pIC50: 5.55

## CNC(=O)[C@H](Cc1c[nH]c2ccccc12)NC(=O)[C@@H](CC(=O)NNS(=O)(=O)c1ccc(N2C(=O)CCC2=O)cc1)CC(C)C
[1]
  pIC50: 7.04
[2]
  pIC50: 7.10
[4]
  pIC50: 8.07
[7]
  pIC50: 6.96
[3]
  pIC50: 6.14
[5]
  pIC50: 6.04

## CNC(=O)[C@H](Cc1c[nH]c2ccccc12)NC(=O)[C@@H](CC(=O)NNc1ccc(Cl)c(Cl)c1)CC(C)C
[1]
  pIC50: 5.25
[2]
  pIC50: 5.00
[3]
  pIC50: 6.00

## CNC(=O)[C@H](Cc1c[nH]c2ccccc12)NC(=O)/C(=C/CCc1ccccc1)CC(=O)NNS(=O)(=O)c1ccc(-c2ccc(Br)cc2)cc1
[1]
  pIC50: 5.99
[2]
  pIC50: 6.51
[4]
  pIC50: 5.90
[3]
  pIC50: 6.98
[5]
  pIC50: 5.41
